The Ki is a measure of affinity in units of concentration, obtained from inhibition or displacement.

We go through 26 compounds from ChEMBL document CHEMBL3393047, “Pyridine and pyridinone-based factor XIa inhibitors” (Bioorg Med Chem Lett, 2015).

In one assay the target is Coagulation factor XI (Homo sapiens, UniProt P03951). Nature of the assay: Inhibition of human coagulation factor 11a after 10 to 120 mins.
The next assay has as its system Plasma. Nature of the assay: Anticoagulant activity in human plasma assessed as concentration required to double the activated partial thromboplastin time. Format: functional. The method in brief:
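In vitro clotting assay run in human plasma; activity read out as the activated partial thromboplastin time, and the value reported as EC2x, the concentration that doubles aPTT.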

A further assay addresses Prothrombin (Homo sapiens, UniProt P00734). Description: Inhibition of human thrombin. The method in brief:
(§1)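 Ki determined against purified human enzymes (selectivity panel of serine proteases).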

In assay [1] the target is Tissue-type plasminogen activator (Homo sapiens, UniProt P00750). Description: Inhibition of human TPA. Summed up:
as §1

Assay [2] addresses Vitamin K-dependent protein C (Homo sapiens, UniProt P04070). Description: Inhibition of human activated protein C. Summed up:
as §1

A further assay addresses Coagulation factor IX (Homo sapiens, UniProt P00740). Nature of the assay: Inhibition of human coagulation factor 9a. Summed up:
as §1

For another assay, the target named is Plasma kallikrein (Homo sapiens, UniProt P03952). Description: Inhibition of human plasma kallikrein. The method in brief: as §1
Assay [3] deals with Urokinase-type plasminogen activator (Homo sapiens, UniProt P00749). Description: Inhibition of human urokinase. Summed up: as §1
Another assay deals with T1, Coagulation factor VII (Homo sapiens, UniProt P08709).
T1 sequence (P08709 whole entry): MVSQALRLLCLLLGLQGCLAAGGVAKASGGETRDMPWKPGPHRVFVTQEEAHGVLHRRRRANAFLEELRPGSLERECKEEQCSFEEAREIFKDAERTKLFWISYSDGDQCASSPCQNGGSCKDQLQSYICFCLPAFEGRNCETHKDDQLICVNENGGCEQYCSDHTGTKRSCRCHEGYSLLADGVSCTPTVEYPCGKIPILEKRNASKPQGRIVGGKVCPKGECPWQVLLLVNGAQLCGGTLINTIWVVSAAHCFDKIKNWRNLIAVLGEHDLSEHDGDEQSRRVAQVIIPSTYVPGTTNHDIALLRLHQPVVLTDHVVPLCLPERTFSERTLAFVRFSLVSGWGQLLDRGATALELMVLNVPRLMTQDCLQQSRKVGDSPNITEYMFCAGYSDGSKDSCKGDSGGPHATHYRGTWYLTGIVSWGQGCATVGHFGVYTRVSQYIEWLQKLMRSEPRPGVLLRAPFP
Nature of the assay: Inhibition of human coagulation factor 7a. Summed up:
as §1

Another assay addresses Trypsin (Homo sapiens, UniProt P07477+P07478+P35030). Description: Inhibition of human trypsin. The class given is protein assay. The method in brief:
as §1

The nature of assay [4]: Inhibition of human chymotrypsin. Summed up:
as §1

For a further assay, the target named is Coagulation factor X (Homo sapiens, UniProt P00742). Description: Inhibition of human coagulation factor 10a. The method in brief:
as §1

A further assay deals with Plasminogen (Homo sapiens, UniProt P00747). Nature of the assay: Inhibition of human plasmin. Summed up: as §1
Chain of Plasminogen (P00747 97-580 limits assumed): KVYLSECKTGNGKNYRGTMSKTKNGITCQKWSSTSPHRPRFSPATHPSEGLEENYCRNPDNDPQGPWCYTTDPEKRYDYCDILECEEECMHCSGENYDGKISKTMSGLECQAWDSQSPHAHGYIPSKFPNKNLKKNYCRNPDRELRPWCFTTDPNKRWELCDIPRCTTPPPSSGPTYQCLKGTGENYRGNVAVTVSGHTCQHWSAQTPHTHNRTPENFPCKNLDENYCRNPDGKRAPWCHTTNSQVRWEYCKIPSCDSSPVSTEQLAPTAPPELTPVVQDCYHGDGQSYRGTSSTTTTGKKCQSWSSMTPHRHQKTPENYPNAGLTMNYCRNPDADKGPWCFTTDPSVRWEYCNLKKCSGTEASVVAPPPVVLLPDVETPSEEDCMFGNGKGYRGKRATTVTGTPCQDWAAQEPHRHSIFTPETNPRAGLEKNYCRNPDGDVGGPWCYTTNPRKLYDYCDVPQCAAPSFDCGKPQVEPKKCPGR
Chain of Plasminogen (P00747 581-810 limits assumed): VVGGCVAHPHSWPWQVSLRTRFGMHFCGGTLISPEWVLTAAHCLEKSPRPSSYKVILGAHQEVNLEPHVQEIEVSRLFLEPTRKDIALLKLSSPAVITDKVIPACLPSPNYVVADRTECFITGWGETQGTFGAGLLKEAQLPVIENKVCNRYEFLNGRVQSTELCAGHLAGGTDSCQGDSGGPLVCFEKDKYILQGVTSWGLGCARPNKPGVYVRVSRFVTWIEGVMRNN

Chain of Coagulation factor XI (P03951 19-387 limits assumed): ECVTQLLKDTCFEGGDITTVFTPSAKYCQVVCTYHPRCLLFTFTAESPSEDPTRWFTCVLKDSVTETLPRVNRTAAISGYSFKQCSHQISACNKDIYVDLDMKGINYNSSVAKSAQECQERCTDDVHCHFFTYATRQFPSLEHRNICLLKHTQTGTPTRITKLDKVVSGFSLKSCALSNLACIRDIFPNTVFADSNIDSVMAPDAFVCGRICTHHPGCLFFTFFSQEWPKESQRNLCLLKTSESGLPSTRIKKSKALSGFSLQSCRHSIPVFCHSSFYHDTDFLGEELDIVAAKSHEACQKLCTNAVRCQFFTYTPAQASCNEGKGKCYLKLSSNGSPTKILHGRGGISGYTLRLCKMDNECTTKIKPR
Chain of Coagulation factor XI (P03951 388-625 limits assumed): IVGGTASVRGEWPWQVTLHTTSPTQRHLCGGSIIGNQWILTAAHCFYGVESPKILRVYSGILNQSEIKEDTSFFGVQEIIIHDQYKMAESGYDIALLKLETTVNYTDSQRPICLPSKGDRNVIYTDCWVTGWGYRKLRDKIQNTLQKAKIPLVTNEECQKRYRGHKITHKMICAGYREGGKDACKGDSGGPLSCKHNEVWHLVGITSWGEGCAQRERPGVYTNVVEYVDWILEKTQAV
Chain of Plasma kallikrein (P03952 20-390 limits assumed): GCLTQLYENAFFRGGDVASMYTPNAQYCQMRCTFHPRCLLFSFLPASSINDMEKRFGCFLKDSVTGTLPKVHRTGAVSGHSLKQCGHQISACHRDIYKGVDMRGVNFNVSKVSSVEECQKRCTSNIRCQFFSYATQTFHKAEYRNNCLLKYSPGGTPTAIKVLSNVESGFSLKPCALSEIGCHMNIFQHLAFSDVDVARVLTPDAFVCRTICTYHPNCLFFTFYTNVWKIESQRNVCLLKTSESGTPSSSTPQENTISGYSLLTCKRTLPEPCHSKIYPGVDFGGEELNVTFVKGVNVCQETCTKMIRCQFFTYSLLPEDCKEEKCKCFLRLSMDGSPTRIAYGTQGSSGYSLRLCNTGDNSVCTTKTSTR
Chain of Plasma kallikrein (P03952 391-638 limits assumed): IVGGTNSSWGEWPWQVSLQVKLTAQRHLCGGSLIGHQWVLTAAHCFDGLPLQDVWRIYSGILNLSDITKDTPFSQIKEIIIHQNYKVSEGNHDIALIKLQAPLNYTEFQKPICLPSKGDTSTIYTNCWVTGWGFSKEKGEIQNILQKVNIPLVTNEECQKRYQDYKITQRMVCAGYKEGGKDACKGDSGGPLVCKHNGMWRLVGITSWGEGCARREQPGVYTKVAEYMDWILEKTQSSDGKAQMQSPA
Chain of Coagulation factor X (P00742 41-179 limits assumed): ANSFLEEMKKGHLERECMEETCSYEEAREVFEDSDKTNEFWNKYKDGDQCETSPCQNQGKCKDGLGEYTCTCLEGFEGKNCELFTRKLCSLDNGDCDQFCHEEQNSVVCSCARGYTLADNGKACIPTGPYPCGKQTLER
Chain of Coagulation factor X (P00742 235-488 limits assumed): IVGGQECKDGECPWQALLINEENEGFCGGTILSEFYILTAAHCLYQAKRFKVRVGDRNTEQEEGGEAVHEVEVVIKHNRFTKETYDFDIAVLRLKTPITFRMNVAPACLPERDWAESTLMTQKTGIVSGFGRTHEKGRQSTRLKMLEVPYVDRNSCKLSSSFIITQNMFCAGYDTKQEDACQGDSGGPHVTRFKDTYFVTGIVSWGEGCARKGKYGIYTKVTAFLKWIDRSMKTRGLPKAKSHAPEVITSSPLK
Chain of Tissue-type plasminogen activator (P00750 whole entry): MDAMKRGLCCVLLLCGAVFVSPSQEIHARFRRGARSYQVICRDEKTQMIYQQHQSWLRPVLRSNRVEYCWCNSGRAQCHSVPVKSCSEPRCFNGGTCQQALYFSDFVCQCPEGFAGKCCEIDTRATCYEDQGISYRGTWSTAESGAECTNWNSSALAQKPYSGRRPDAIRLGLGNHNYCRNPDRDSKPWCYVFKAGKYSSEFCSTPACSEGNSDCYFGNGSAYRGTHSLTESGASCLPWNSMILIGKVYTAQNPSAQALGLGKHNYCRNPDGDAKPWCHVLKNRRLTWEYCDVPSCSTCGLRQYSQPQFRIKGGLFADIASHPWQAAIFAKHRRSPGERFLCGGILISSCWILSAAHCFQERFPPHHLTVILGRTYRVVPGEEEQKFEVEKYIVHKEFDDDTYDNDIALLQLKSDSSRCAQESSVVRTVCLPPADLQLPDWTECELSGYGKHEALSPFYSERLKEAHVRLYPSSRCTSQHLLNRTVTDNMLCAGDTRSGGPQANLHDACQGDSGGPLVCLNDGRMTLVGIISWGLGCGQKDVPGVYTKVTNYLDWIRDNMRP
Chain of Vitamin K-dependent protein C (P04070 43-197 limits assumed): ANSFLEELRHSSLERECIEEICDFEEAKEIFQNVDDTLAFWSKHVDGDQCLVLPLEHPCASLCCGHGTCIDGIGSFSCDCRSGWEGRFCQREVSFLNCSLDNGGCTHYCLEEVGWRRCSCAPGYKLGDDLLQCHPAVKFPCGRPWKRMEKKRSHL
Chain of Vitamin K-dependent protein C (P04070 212-461 limits assumed): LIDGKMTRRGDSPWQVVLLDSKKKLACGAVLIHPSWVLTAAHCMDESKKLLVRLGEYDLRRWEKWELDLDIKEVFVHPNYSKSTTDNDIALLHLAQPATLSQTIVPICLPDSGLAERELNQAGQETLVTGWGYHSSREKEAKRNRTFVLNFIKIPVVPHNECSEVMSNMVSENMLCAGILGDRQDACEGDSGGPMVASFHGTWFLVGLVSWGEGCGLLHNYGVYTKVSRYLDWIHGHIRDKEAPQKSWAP
Chain of Coagulation factor IX (P00740 47-191 limits assumed): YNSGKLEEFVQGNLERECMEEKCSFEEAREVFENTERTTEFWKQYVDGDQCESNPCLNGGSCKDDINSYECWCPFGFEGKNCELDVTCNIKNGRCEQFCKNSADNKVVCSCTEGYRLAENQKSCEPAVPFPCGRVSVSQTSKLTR
Chain of Coagulation factor IX (P00740 227-461 limits assumed): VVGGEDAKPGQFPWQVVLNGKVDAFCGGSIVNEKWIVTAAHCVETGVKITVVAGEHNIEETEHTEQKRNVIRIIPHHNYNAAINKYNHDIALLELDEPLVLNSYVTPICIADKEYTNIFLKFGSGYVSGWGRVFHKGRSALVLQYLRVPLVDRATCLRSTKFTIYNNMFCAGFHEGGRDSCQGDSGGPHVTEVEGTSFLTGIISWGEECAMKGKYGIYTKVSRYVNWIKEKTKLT

`NC[C@H]1CC[C@H](C(=O)NC(Cc2ccccc2)c2cc(-c3ccccc3)cc(O)n2)CC1` (mixture of isomers): on Coagulation factor XI, the Ki was 113 nM. That is a sub-micromolar value.
Still for that read-out and setting: the figure for `COc1cc(-c2ccccc2)cc(C(Cc2ccccc2)NC(=O)[C@H]2CC[C@H](CN)CC2)n1` (mixture of isomers) is 949 nM.
Still for that read-out and setting: for `NC[C@H]1CC[C@H](C(=O)NC(Cc2ccccc2)c2cccc(-c3ccccc3)c2)CC1` (mixture of isomers) the value was 936 nM.
In the case of `NC[C@H]1CC[C@H](C(=O)NC(Cc2ccccc2)c2cc(-c3ccc4c(N)n[nH]c4c3)ccn2)CC1` (mixture of isomers), in the assay with Plasma, the 2aPTT is 6 µM. The Ki at Coagulation factor XI came to 13 nM.
As for `NC[C@H]1CC[C@H](C(=O)NC(Cc2ccccc2)c2cc(-c3ccccc3)ccn2)CC1` (mixture of isomers), the Ki at Coagulation factor XI came out at 377 nM.
Take `NC[C@H]1CC[C@H](C(=O)NC(Cc2ccccc2)c2cc(-c3ccccc3)c[n+]([O-])c2)CC1` (mixture of isomers): at Coagulation factor XI, the affinity corresponds to a Ki of 1060 nM.
For the compound `NC[C@H]1CC[C@H](C(=O)NC(Cc2ccccc2)c2cc(-c3ccc4c(N)n[nH]c4c3)cc(=O)[nH]2)CC1` (mixture of isomers), in the assay with Plasma, the 2aPTT stood at 2.5 µM. Affinity on Coagulation factor XI was put at a Ki of 3.7 nM.
In the case of `NC[C@H]1CC[C@H](C(=O)N[C@@H](Cc2ccccc2)c2nccc(-c3ccccc3)n2)CC1`, affinity at Coagulation factor XI was put at a Ki of 11400 nM.
Same read-out and setting: for `Cn1c(C(Cc2ccccc2)NC(=O)[C@H]2CC[C@H](CN)CC2)cc(-c2ccccc2)cc1=O` (mixture of isomers) the value was 479 nM; for `NC[C@H]1CC[C@H](C(=O)NC(Cc2ccccc2)c2cc[n+]([O-])c(-c3ccccc3)c2)CC1` (mixture of isomers), 2530 nM.
The compound `NC[C@H]1CC[C@H](C(=O)NC(Cc2ccccc2)c2cc(-c3ccccc3)cc(N)n2)CC1` (mixture of isomers) returned a Ki at Coagulation factor XI of 227 nM.
`NC[C@H]1CC[C@H](C(=O)N[C@H](Cc2ccccc2)c2cccc(-c3ccc4c(N)n[nH]c4c3)c2)CC1`: at Coagulation factor XI, the Ki is 6160 nM.
Take `CNc1cc(-c2ccccc2)cc(C(Cc2ccccc2)NC(=O)[C@H]2CC[C@H](CN)CC2)n1` (mixture of isomers): the Ki at Coagulation factor XI worked out at 860 nM.
`NC[C@H]1CC[C@H](C(=O)N[C@@H](Cc2ccccc2)c2cc(-c3ccc4c(N)n[nH]c4c3)ccn2)CC1`: the inhibition constant Ki is over 12600 nM on Prothrombin; over 21900 nM in [1]; over 21400 nM in assay [2]; over 34900 nM at Coagulation factor IX; 24 nM at Plasma kallikrein; over 14100 nM in [3]. Besides, the inhibition constant (Ki) is over 10900 nM at Coagulation factor VII; 64 nM at Trypsin; over 20800 nM in assay [4]; 8.4 nM at Coagulation factor XI; over 9000 nM at Coagulation factor X; over 22100 nM at Plasminogen. For the same compound, the 2aPTT in the assay with Plasma came out at 4.5 µM.
In turn, `NC[C@H]1CC[C@H](C(=O)N[C@H](Cc2ccccc2)c2cc(-c3ccc4c(N)n[nH]c4c3)ccn2)CC1` showed a Ki at Coagulation factor XI of 1070 nM.
`NC[C@H]1CC[C@H](C(=O)NC(Cc2ccccc2)c2cccc(-c3ccccc3)n2)CC1` (mixture of isomers) returned a Ki at Coagulation factor XI of 30200 nM.
On the same count and under the same terms, for `NC[C@H]1CC[C@H](C(=O)N[C@@H](Cc2ccccc2)c2nc(-c3ccccc3)c(Cl)[nH]2)CC1` the value was 12 nM.
Regarding `NC[C@H]1CC[C@H](C(=O)N[C@@H](Cc2ccccc2)c2nc(-c3ccc4c(N)n[nH]c4c3)c[nH]2)CC1`, the 2aPTT with Plasma came to 3 µM. Also, affinity at Coagulation factor XI was put at a Ki of 3.2 nM.
On Coagulation factor XI, `NC[C@H]1CC[C@H](C(=O)NC(Cc2ccccc2)c2cc(-c3ccccc3)c(F)cn2)CC1` (mixture of isomers) showed a Ki of 433 nM.
`NC[C@H]1CC[C@H](C(=O)NC(Cc2ccccc2)c2cc(-c3ccccc3)ncn2)CC1` (mixture of isomers) displayed a Ki on Coagulation factor XI of 331 nM.
Take `NC[C@H]1CC[C@H](C(=O)NC(Cc2ccccc2)c2cccc(-c3ccc4c(N)n[nH]c4c3)c2)CC1` (mixture of isomers): the 2aPTT with Plasma was over 40 µM. For the same compound, on Coagulation factor XI, the affinity, expressed as Ki, was 42 nM.
In turn, `NC[C@H]1CC[C@H](C(=O)NC(Cc2ccccc2)c2cc(-c3ccccc3)cc(Cl)n2)CC1` (mixture of isomers) registered a Ki on Coagulation factor XI of 206 nM.
Take `NC[C@H]1CC[C@H](C(=O)NC(Cc2ccccc2)c2ccnc(-c3ccccc3)c2)CC1` (mixture of isomers): at Coagulation factor XI, the Ki was 320 nM.
On the same count and under the same terms, the figure for `NC[C@H]1CC[C@H](C(=O)NC(Cc2ccccc2)c2cncc(-c3ccccc3)c2)CC1` (mixture of isomers) is 330 nM; for `NC[C@H]1CC[C@H](C(=O)NC(Cc2ccccc2)c2cc(-c3ccccc3)cc[n+]2[O-])CC1` (mixture of isomers) it is 1690 nM.
As to `NC[C@H]1CC[C@H](C(=O)N[C@@H](Cc2ccccc2)c2cccc(-c3ccc4c(N)n[nH]c4c3)c2)CC1`, the 2aPTT in the assay on Plasma worked out at 37 µM. For the same compound, on Coagulation factor XI, affinity was put at a Ki of 21 nM.
